Data as given in ChEMBL document CHEMBL1821702, “8,8-Dimethyldihydroberberine with improved bioavailability and oral efficacy on obese and diabetic mouse models” (Bioorg Med Chem, 2010).
One block for each compound: values may come before it. Calls of active or inactive are those of the source. The calls are words filed in the database; no cut-off is given here.

Assays:
Rattus norvegicus [1] = organism: Rattus norvegicus; test: Induction of AMPK-dependent ACC phosphorylation in 2 hrs serum starved rat differentiated L6 myotubes after 1 hr
Method in brief: (§1)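 Fully differentiated L6 myotubes were serum-starved 2 h, then treated 1 h across a dose series. Phospho-AMPK (Thr172) and phospho-ACC (Ser79) were detected by Western blot. Three independent experiments.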

L6 [2] = test: Cytotoxicity against rat L6 cells upto 10 uM after 24 hrs by MTT assay; format: cell-based; conditions: l6, 24 h
Method in brief: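 Differentiated L6 myoblasts were exposed to a concentration range of compounds for 24 h at 37 °C. MTT (5 mg/mL) was added for 3 h, formazan was dissolved in DMSO, and absorbance was read at 550 nm against 690 nm reference. Mean of three independent experiments ± SE.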

Rattus norvegicus [3] = organism: Rattus norvegicus; test: Induction of AMPK phosphorylation in 2 hrs serum starved rat differentiated L6 myotubes after 1 hr; method in brief: as §1
Mus musculus [4] = test: Antidiabetic activity in high fat diet-fed C57BL/6J mouse assessed as decrease in plasma insulin level at 15 mg/kg/day, po for 4 weeks; format: functional; design: scale not given: the % may be the effect or the level left
Method in brief: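 DIO male C57BL/6J mice (60 kcal% fat diet for 8 weeks) were gavaged daily in 0.5% microcrystalline cellulose/1.6% lactose vehicle. Plasma insulin was determined by ELISA after 4 weeks of treatment. Mean ± SE, n = 5–8.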

Mus musculus [5] = test: Toxicity in C57BLKS/J-db/db mouse assessed as change in adipose tissue mass at 50 mg/kg/day, po for 6 weeks; format: organism-based; design: route oral; conditions: in vivo, 1008 h
Method in brief: (§2)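 db/db mice (half male, half female) were dosed by oral gavage daily for 6 weeks in 0.5% microcrystalline cellulose/1.6% lactose vehicle. Body weight and food intake were recorded daily. Mice were killed after the final dose, and liver and fat depots were weighed and expressed relative to body weight.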

[6] = Stability in acidic buffer at pH 2 after 6 hrs by HPLC; format: physicochemical; conditions: buffer, pH 2, 6 h
Method in brief: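 A 0.5 mg/mL solution in acetonitrile was adjusted to pH 2 with H3PO4 and analyzed over 6 h by HPLC. Conditions: C18 column at 25 °C, 58% acetonitrile in 0.05 mol/L KH2PO4/0.005 mol/L SDS, 1 mL/min, detection at 320 nm.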

Mus musculus [7] = test: Antidiabetic activity in C57BLKS/J-db/db mouse assessed as alleviation of glucose tolerance at 50 mg/kg/day, po for 3 weeks measured after 90 mins by intraperitoneal glucose tolerance test; format: functional, organism-based
Method in brief: (§3)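 Male and female C57BLKS/J-db/db mice, randomized at 6 weeks of age by body weight and fed glucose, were gavaged once daily in vehicle (0.5% microcrystalline cellulose, 1.6% lactose). For ipGTT, D-glucose was given at 2 g/kg ip, and blood glucose was read by glucometer at 0, 15, 30, 60, 90 and 120 min.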

Rattus norvegicus [8] = organism: Rattus norvegicus; test: Inhibition of electron transport protein complex 1-mediated cellular respiration in rat liver mitochondria assessed as consumption of oxygen at 2.5 to 40 uM using pyruvate as substrate
Method in brief: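 Mitochondria isolated from rat liver. Complex I substrates 5 mM pyruvate plus 2 mM malate, with excess ADP (2.4 mM). Oxygen consumption read as dose–response. Three independent experiments, n = 5–7.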

Mus musculus [9] = test: Antidiabetic activity in C57BLKS/J-db/db mouse assessed as decrease in fed blood glucose level at 50 mg/kg/day, po for 3 weeks; format: functional; design: scale not given: the % may be the effect or the level left
L6 [10] = test: Increase in glucose uptake in rat differentiated L6 myotubes at 10 uM in presence of 100 nM PI-3 kinase inhibitor wortmannin
L6 [11] = test: Increase in glucose uptake in rat differentiated L6 myotubes after 1 hr; format: functional, cell-based
Method in brief: (§4)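 Fully differentiated L6 myotubes were serum-starved 2 h, then treated with compound for 15 min to 2 h (dose series at 1 h). Glucose uptake was measured relative to DMSO control. Mean of three independent experiments ± SE.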

Mus musculus [12] = test: Toxicity in C57BLKS/J-db/db mouse assessed as change in liver to body weight ratio at 50 mg/kg/day, po for 6 weeks; format: organism-based; design: route oral; conditions: in vivo, 1008 h; method in brief: as §2
L6 [13] = test: Increase in glucose uptake in rat differentiated L6 myotubes after 15 mins; format: functional; method in brief: as §4
Mus musculus [14] = test: Antidiabetic activity in C57BLKS/J-db/db mouse assessed as decrease in fed blood glucose level at 50 mg/kg/day, po for 4 weeks; format: functional; design: scale not given: the % may be the effect or the level left
Mus musculus [15] = test: Toxicity in high fat diet-fed C57BL/6J mouse assessed as change in food intake at 15 mg/kg/day, po for 6 weeks; format: organism-based; design: route oral; conditions: in vivo, 1008 h
Method in brief: (§5)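 Male C57BL/6J mice (purchased at 6 weeks of age) fed 60 kcal% fat diet for 8 weeks, then randomized by body weight and fed glucose. Dosed orally once daily for 6 weeks in vehicle of 0.5% microcrystalline cellulose plus 1.6% lactose. Groups: high-fat vehicle, metformin 250 mg/kg positive control, chow-fed vehicle. Body weight and food intake recorded daily.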

Mus musculus [16] = test: Antiobese activity in C57BLKS/J-db/db mouse assessed as decrease in plasma triglyceride level at 50 mg/kg/day, po […]; format: functional; design: scale not given: the % may be the effect or the level left
Method in brief: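 db/db mice were gavaged once daily in 0.5% microcrystalline cellulose/1.6% lactose vehicle for 6 weeks and killed after the final dose. Plasma triglycerides were measured with a colorimetric triglyceride assay kit.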

Mus musculus [17] = test: Antidiabetic activity in C57BLKS/J-db/db mouse assessed as alleviation of glucose tolerance at 50 mg/kg/day, po for 3 weeks measured after 15 mins by intraperitoneal glucose tolerance test; format: functional, organism-based; method in brief: as §3
L6 [18] = test: Increase in glucose uptake in rat differentiated L6 myotubes after 2 hrs; format: functional; method in brief: as §4
L6 [19] = test: Increase in glucose uptake in rat differentiated L6 myotubes at 2.5 uM after 1 hr; format: functional; method in brief: as §4
Mus musculus [20] = test: Toxicity in C57BLKS/J-db/db mouse assessed as change in food intake at 50 mg/kg/day, po for 6 weeks; format: organism-based; design: route oral; conditions: in vivo, 1008 h; method in brief: as §2
Mus musculus [21] = test: Antidiabetic activity in high fat diet-fed C57BL/6J mouse assessed as increase in glucose tolerance at 15 mg/kg/day, po for 4 weeks measured after 30 mins by intraperitoneal glucose tolerance test; format: functional, organism-based
Method in brief: (§6)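 High-fat-diet (60 kcal%, 8 weeks) male C57BL/6J mice were randomized by body weight and fed glucose, then dosed orally once daily in cellulose/lactose vehicle. ipGTT was done at 4 weeks: D-glucose 2 g/kg ip, glucometer readings at 0, 15, 30, 60, 90 and 120 min. n = 5–8.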

Mus musculus [22] = test: Antidiabetic activity in high fat diet-fed C57BL/6J mouse assessed as increase in glucose tolerance at 15 mg/kg/day, po for 4 weeks measured after 120 mins by intraperitoneal glucose tolerance test; format: functional, organism-based; method in brief: as §6
Mus musculus [23] = test: Antidiabetic activity in high fat diet-fed C57BL/6J mouse assessed as alleviation of insulin resistance at 15 mg/kg/day, po for 4 weeks measured after 90 mins by insulin tolerance test; format: functional, organism-based
Method in brief: (§7)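 Male C57BL/6J mice were fed a 60 kcal% fat diet for 8 weeks, randomized, then gavaged daily in 0.5% microcrystalline cellulose/1.6% lactose vehicle. ITT was run at 4 weeks: 6 h fast, insulin 0.75 U/kg ip, blood glucose at 0, 15, 30, 60, 90 and 120 min. Mean ± SE, n = 5–8.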

Mus musculus [24] = test: Antiobese activity in high fat diet-fed C57BL/6J mouse assessed as decrease in subcutaneous fat at 15 mg/kg/day, po for 6 weeks; format: functional; design: scale not given: the % may be the effect or the level left
Method in brief: (§8)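 DIO male C57BL/6J mice received daily oral dosing in cellulose/lactose vehicle for 6 weeks and were killed after the final dose. Plasma and liver triglycerides were measured by triglyceride assay kit, and fat depots were weighed.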

Mus musculus [25] = test: Antidiabetic activity in C57BLKS/J-db/db mouse assessed as reduction of fasting blood glucose level at 50 mg/kg/day, po for 3 weeks; format: functional; design: scale not given: the % may be the effect or the level left
[26] = Aqueous solubility of compound in distilled water; format: physicochemical
Method in brief: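 Excess solid was suspended in distilled water and stirred 24 h at 25 ± 0.5 °C. The suspension was filtered, and dissolved concentration was measured by HPLC.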

Mus musculus [27] = test: Toxicity in high fat diet-fed C57BL/6J mouse assessed as change in body weight at 15 mg/kg/day, po for 6 weeks; format: organism-based; design: route oral; conditions: in vivo, 1008 h; method in brief: as §5
L6 [28] = test: Increase in glucose uptake in rat differentiated L6 myotubes after 1 hr relative to untreated control; format: functional; method in brief: as §4
[29] = Oral bioavailability in 12 hrs fasting Sprague-Dawley rat at 10 mg/kg; format: ADME, organism-based; conditions: in vivo
Method in brief: (§9)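 Male Sprague–Dawley rats were fasted 12 h and gavaged at 10 mg/kg. Blood was taken retro-orbitally into heparin tubes from pre-dose to 24 h. Plasma levels of parent and of berberine/dihydroberberine were measured by LC–MS/MS.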

Mus musculus [30] = test: Antiobese activity in high fat diet-fed C57BL/6J mouse assessed as decrease in plasma triglyceride level at 15 mg/kg/day, po for 6 weeks; format: functional; design: scale not given: the % may be the effect or the level left; method in brief: as §8
Mus musculus [31] = test: Toxicity in C57BLKS/J-db/db mouse assessed as change in body weight at 50 mg/kg/day, po for 6 weeks; format: organism-based; design: route oral; conditions: in vivo, 1008 h; method in brief: as §2
Mus musculus [32] = test: Toxicity in C57BLKS/J-db/db mouse assessed as change in fat to body weight ratio at 50 mg/kg/day, po for 6 weeks; format: organism-based; design: route oral; conditions: in vivo, 1008 h; method in brief: as §2
L6 [33] = test: Increase in intracellular AMP:ATP ratio in rat differentiated L6 myotubes after 1 hr; format: functional, cell-based
Method in brief: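 Differentiated L6 myotubes were serum-starved 2 h and incubated 1 h with increasing concentrations. Intracellular AMP, ADP and ATP were measured and the AMP:ATP ratio calculated, with berberine 5 µM as positive control. Three independent experiments ± SE.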

[34] = Cmax in 12 hrs fasting Sprague-Dawley rat at 10 mg/kg, po; format: ADME, organism-based; design: dose 10 mg/kg, route oral; conditions: in vivo; method in brief: as §9
L6 [35] = test: Increase in glucose uptake in rat differentiated L6 myotubes at 20 uM in presence of 10 nM AMPK inhibitor compound C; format: functional, cell-based
Mus musculus [36] = test: Antidiabetic activity in C57BLKS/J-db/db mouse assessed as decrease in area under curve at 50 mg/kg/day, po for 4 weeks by insulin tolerance test; format: functional; design: scale not given: the % may be the effect or the level left
[37] = Half life in 12 hrs fasting Sprague-Dawley rat at 10 mg/kg, po; format: ADME, organism-based; design: dose 10 mg/kg, route oral; conditions: in vivo; method in brief: as §9
Mus musculus [38] = test: Antidiabetic activity in C57BLKS/J-db/db mouse assessed as alleviation of glucose tolerance at 50 mg/kg/day, po for 3 weeks measured after 120 mins by intraperitoneal glucose tolerance test; format: functional, organism-based; method in brief: as §3
Mus musculus [39] = test: Antiobese activity in high fat diet-fed C57BL/6J mouse assessed as decrease in liver triglyceride level at 15 mg/kg/day, po for 6 weeks; format: functional; design: scale not given: the % may be the effect or the level left; method in brief: as §8
Mus musculus [40] = test: Antidiabetic activity in C57BLKS/J-db/db mouse assessed as reduction of fasting blood glucose level at 50 mg/kg/day, po for 4 weeks; format: functional; design: scale not given: the % may be the effect or the level left
Mus musculus [41] = test: Antidiabetic activity in high fat diet-fed C57BL/6J mouse assessed as alleviation of insulin resistance at 15 mg/kg/day, po for 4 weeks measured after 60 mins by insulin tolerance test; format: functional, organism-based; method in brief: as §7
L6 [42] = test: Increase in glucose uptake in rat differentiated L6 myotubes at 20 uM after 1 hr; format: functional; method in brief: as §4

Activity (Rattus norvegicus [1]): Dose-dependent effect
Activity (Rattus norvegicus [3]): Dose-dependent effect
SMILES: CCC1(CC)c2c(ccc(OC)c2OC)CC2=[N+]1CCc1cc3c(cc12)OCO3.[Cl-] [8,8-Diethyldihydroberberine]
Activity (L6 [2]): Toxic

Stability [6]: Stable
Activity (Rattus norvegicus [1]): Dose-dependent effect
Activity (L6 [10]): Active
Activity (Rattus norvegicus [3]): Dose-dependent effect
solubility [26]: 81 mg/mL
bioavailability [29]: 10%
Cmax [34]: 17.8 ng/mL
half-life [37]: 2.9 h
SMILES: COc1ccc2c(c1OC)C(C)(C)[N+]1=C(C2)c2cc3c(cc2CC1)OCO3.[Cl-] [8,8-dimethyldihydroberberine]
Activity (Mus musculus [4]): 45%
Activity (Mus musculus [5]): Non-toxic
Activity (Mus musculus [7]): Active
inhibition (Rattus norvegicus [8]): Dose-dependent effect
Activity (Mus musculus [9]): 24%
Activity (L6 [11]): Dose-dependent effect
Activity (Mus musculus [12]): Non-toxic
Activity (L6 [13]): 28%
Activity (Mus musculus [14]): 40%
Activity (Mus musculus [15]): Non-toxic
Activity (Mus musculus [16]): 38%
Activity (Mus musculus [17]): Active
Activity (L6 [18]): 84%
Activity (L6 [19]): 48%
Activity (Mus musculus [20]): Non-toxic
Activity (Mus musculus [21]): Active
Activity (Mus musculus [22]): Active
Activity (Mus musculus [23]): Active
Activity (Mus musculus [24]): 36%
Activity (Mus musculus [25]): 24%
Activity (Mus musculus [27]): Non-toxic
Activity (L6 [28]): 37%
Activity (Mus musculus [30]): 26%
Activity (Mus musculus [31]): Non-toxic
Activity (Mus musculus [32]): Non-toxic
Activity (L6 [33]): Dose-dependent effect
Activity (L6 [35]): inactive
Activity (Mus musculus [36]): 28%
Activity (Mus musculus [38]): Active
Activity (Mus musculus [39]): 36%
Activity (Mus musculus [40]): 24%
Activity (Mus musculus [41]): Active
Activity (L6 [42]): 67%
